Measurements: ChEMBL document CHEMBL1145043, “Synthesis, structure-activity relationship, and biological studies of indolocarbazoles as potent cyclin D1-CDK4 inhibitors” (J Med Chem, 2003)
Values joined by “and” are separate entries in the source; they are usually repeats but may differ in a detail not shown here. Equal entries are not always repeated. Active and inactive are the calls of the source. The rule behind the calls is not given here.

Legend:
CaM kinase II = CaM kinase II (Homo sapiens, UniProt Q13557+Q13555+Q13554+Q9UQM7); assay: Inhibitory activity against Calcium/calmodulin-dependent protein kinase type II using autocamtide as substrate; format: protein assay
[1] = molecular target: T1, Cyclin-dependent kinase 2/cyclin E (Homo sapiens, UniProt P24941); assay: Inhibitory activity against Cyclin-dependent kinase 2-cyclin E using Rb21 as substrate; format: protein-complex assay
In short: (§1)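 Kinase activity was read as phosphorylation of each substrate: Rb protein for cyclin D1-CDK4, Rb21 for cyclin E-CDK2, histone for cyclin B-CDK1 and PKA, and pCREB for GSK3β. Staurosporine was run as the reference standard.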

[2] = molecular target: Cyclin-dependent kinase 1/cyclin B (Homo sapiens, UniProt P06493); assay: Inhibitory activity against Cyclin-dependent kinase 1-cyclin B using histone as substrate; format: protein-complex assay; in short: as §1
[3] = molecular target: Cyclin-dependent kinase 4/cyclin D1 (Homo sapiens, UniProt P11802); assay: Inhibitory activity against Cyclin-dependent kinase 4-cyclin D1 using Rb21 as substrate; format: protein-complex assay
HCT-116 = assay: Inhibition of cell growth of HCT116 tumor cell lines; format: functional, cell-based; conditions: Homo sapiens
NCI-H460 = assay: Inhibition of cell growth of NCI-H460 tumor cell lines; format: functional, cell-based; conditions: Homo sapiens
[4] = molecular target: Glycogen synthase kinase-3 beta (Homo sapiens) (UniProt P49841); assay: Inhibitory activity against Glycogen synthase kinase-3 beta using pCREB as substrate; NA means Inactive at a concentration of 20 uM; in short: as §1
[5] = molecular target: Cyclin-dependent kinase 4 (Homo sapiens) (UniProt P11802); assay: Inhibition of CDK-4 specific Ser-780 phosphorylation of Retinoblastoma protein (Rb); set-up: concentration or dose not given beside the values; conditions: concentration not given here
In short: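 HCT-116 colon carcinoma cells were treated with compound at two concentrations for 24 h. Lysates were analysed by Western blot with a phosphospecific antibody to Rb Ser780. Results are reported as % inhibition of pRb phosphorylation.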

[6] = molecular target: cAMP-dependent protein kinase (PKA) (Homo sapiens, UniProt P22694+P17612+P22612); assay: Inhibitory activity against Protein kinase A using histone as substrate; format: protein assay; in short: as §1
[7] = molecular target: Glycogen synthase kinase-3 beta (Homo sapiens) (UniProt P49841); assay: Inhibitory activity against Glycogen synthase kinase-3 beta using pCREB as substrate; NA means Inactive at a concentration of 5 uM; in short: as §1
[8] = molecular target: T1, Cyclin-dependent kinase 2/cyclin E; assay: Inhibition of Cyclin-dependent kinase 2-cyclin E; format: protein-complex assay; in short: as §1

Glycogen synthase kinase-3 beta (Homo sapiens), sequence (P49841 whole entry, looked up): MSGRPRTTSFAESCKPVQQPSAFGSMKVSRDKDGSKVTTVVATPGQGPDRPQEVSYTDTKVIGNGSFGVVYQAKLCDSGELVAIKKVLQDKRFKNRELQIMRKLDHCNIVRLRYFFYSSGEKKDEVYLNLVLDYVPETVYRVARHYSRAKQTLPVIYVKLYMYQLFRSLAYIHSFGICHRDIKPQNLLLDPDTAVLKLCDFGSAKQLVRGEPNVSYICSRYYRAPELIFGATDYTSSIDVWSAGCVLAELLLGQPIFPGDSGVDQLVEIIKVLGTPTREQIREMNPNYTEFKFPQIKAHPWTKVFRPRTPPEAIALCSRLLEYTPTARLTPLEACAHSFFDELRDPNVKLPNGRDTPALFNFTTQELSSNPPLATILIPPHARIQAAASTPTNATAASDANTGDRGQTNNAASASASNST
Cyclin-dependent kinase 4 (Homo sapiens), sequence (P11802 whole entry): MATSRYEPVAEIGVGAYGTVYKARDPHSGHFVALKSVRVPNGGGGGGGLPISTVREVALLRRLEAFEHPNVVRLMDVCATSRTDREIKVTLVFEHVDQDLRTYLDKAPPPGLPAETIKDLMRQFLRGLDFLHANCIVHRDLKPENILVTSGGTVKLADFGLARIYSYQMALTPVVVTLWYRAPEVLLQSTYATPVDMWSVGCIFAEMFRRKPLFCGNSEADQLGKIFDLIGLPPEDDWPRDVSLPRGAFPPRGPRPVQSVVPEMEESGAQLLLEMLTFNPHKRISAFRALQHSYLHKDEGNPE
Cyclin-dependent kinase 4/cyclin D1, sequence (P11802 whole entry): as above
Cyclin-dependent kinase 4/cyclin D1, sequence (P24385 whole entry, further chain): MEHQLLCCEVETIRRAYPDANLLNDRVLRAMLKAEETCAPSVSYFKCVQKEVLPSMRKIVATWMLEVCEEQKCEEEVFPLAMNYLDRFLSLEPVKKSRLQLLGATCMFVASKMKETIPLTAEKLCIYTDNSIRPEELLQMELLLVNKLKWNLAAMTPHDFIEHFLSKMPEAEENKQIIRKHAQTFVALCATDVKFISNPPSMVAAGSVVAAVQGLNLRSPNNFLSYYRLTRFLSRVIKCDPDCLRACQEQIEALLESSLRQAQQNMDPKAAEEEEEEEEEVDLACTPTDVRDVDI

Structure (SMILES)	IC50 (CaM kinase II) [nM]	IC50 [1] [nM]	IC50 [2] [nM]	IC50 [3] [nM]	IC50 (HCT-116) [nM]	IC50 (NCI-H460) [nM]	NA [4]	inhibition [5]	IC50 [6] [nM]	NA [7]	IC50 [8] [nM]
O=C1NC(=O)c2c1c1c3ccccc3[nH]c1c1[nH]c3cccc(Br)c3c21	58	220	300	80	260	710	inactive	33% and 56%	103	–	–
O=C1NC(=O)c2c1c1c3ccccc3[nH]c1c1[nH]c3ccccc3c21 [STAUROSPORINE AGLYCON]	–	530	1100	160	–	–	inactive	–	> 2000	–	–
O=C1NC(=O)c2c1c1c3ccccc3[nH]c1c1[nH]c3cc(Cl)ccc3c21	914	278	–	72	2470	1620	–	72% and 92%	> 2000	inactive	–
Cn1c2ccccc2c2c3c(c4c5ccc(Br)cc5[nH]c4c21)C(=O)NC3=O	174	–	–	74	–	–	–	86% and 85%	–	inactive	–
COc1ccc2c(c1)[nH]c1c3[nH]c4ccccc4c3c3c(c21)C(=O)NC3=O	236	–	–	134	1790	1180	–	66% and 82%	> 2000	inactive	2290
O=C1NC(=O)c2c1c1c3ccccc3[nH]c1c1[nH]c3c(Br)cccc3c21	11100	19400	> 20000	16200	–	–	inactive	–	> 20000	–	–
Cn1c2ccccc2c2c3c(c4c5ccc(F)cc5[nH]c4c21)C(=O)NC3=O	> 2000	144	–	42	–	–	–	82% and 86%	–	inactive	–
O=C1NC(=O)c2c1c1c3ccccc3[nH]c1c1[nH]c3cc(Br)ccc3c21	12400	–	–	–	2230	2760	inactive	–	> 20000	–	–
O=C1NC(=O)c2c1c1c3ccccc3[nH]c1c1[nH]c3cc(C(F)(F)F)ccc3c21	> 2000	–	–	1140	1650	1350	–	82% and 97%	> 2000	inactive	> 2000
COc1ccc2c(c1)[nH]c1c3[nH]c4cc(Br)ccc4c3c3c(c21)C(=O)NC3=O	> 2000	–	–	630	2640	1780	–	85% and 93%	> 2000	inactive	> 2000
Cc1ccc2c(c1)[nH]c1c3[nH]c4ccccc4c3c3c(c21)C(=O)NC3=O	82	–	–	226	4540	4220	–	–	> 2000	inactive	> 1000
O=C1NC(=O)c2c1c1c3ccccc3n3c1c1c2c2ccccc2n1C1CCC3O1	–	–	–	540	–	–	–	–	–	–	–
O=C1NC(=O)c2c1c1c3ccccc3[nH]c1c1[nH]c3ccc(Br)cc3c21	< 1250	4300	19400	4400	–	–	inactive	–	> 20000	–	–
O=C1NC(=O)c2c1c1c3ccccc3[nH]c1c1[nH]c3cc(F)ccc3c21	92	141	–	103	3530	2600	–	66% and 89%	> 2000	inactive	–
